Measurements as given in ChEMBL document CHEMBL1250451, “Mechanistic insights into a Ca2+-dependent family of alpha-mannosidases in a human gut symbiont” (Nat Chem Biol, 2010).

Columns and labels:
Format in all cases: protein assay
[1] = substrate: OC[C@H]1O[C@H](O[C@H]2[C@@H](O)[C@H](O)[C@@H](CO)O[C@@H]2O)[C@@H](O)[C@@H](O)[C@@H]1O; assay: Activity of Bacteroides thetaiotaomicron GH92 alpha-mannosidase GH92 alpha-mannosidase 4092 assessed as mannose release after 16 hrs by HPLC
Method in brief: (§1)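 Yeast mannan or ovalbumin (mostly high-mannose N-glycans) at 1 mg ml−1 was incubated with recombinant IMAC-purified enzyme from E. coli. The methods give enzyme at 2 μM and the table footnote gives 1 μM. Buffer was 100 mM sodium HEPES pH 7.0 with 1 mg ml−1 BSA and 2 mM CaCl2. Aliquots were taken at 1 and 16 h and boiled 10 min. Mannose was measured by HPLC and scored by signal: >500 nC +++, 200–500 ++, <200 +.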

[2] = substrate: OC[C@H]1O[C@H](O[C@H]2[C@@H](O)[C@H](O)[C@@H](CO)O[C@@H]2O)[C@@H](O)[C@@H](O)[C@@H]1O; assay: (§2) Ratio of Kcat to Km for Bacteroides thetaiotaomicron GH92 alpha-mannosidase GH92 alpha-mannosidase 4092 assessed as mannose release after 16 hrs by HPLC
[3] = substrate: O=[N+]([O-])c1ccc(O[C@H]2O[C@H](CO)[C@@H](O)[C@H](O)[C@@H]2O)cc1; assay: as §2
[4] = substrate: O=[N+]([O-])c1ccc(O[C@H]2O[C@H](CO)[C@@H](O)[C@H](O)[C@@H]2O)cc1; assay: (§3) Activity of Bacteroides thetaiotaomicron GH92 alpha-mannosidase GH92 alpha-mannosidase 4073 assessed as mannose release after 16 hrs by HPLC; method in brief: as §1
[5] = substrate: OC[C@H]1O[C@H](O[C@H]2[C@H](O)[C@H](O)[C@@H](O)O[C@@H]2CO)[C@@H](O)[C@@H](O)[C@@H]1O; assay: as §3; method in brief: as §1
[6] = substrate: O=[N+]([O-])c1ccc(O[C@H]2O[C@H](CO)[C@@H](O)[C@H](O)[C@@H]2O)cc1; assay: Ratio of Kcat to Km for Bacteroides thetaiotaomicron GH92 alpha-mannosidase GH92 alpha-mannosidase 4073 assessed as mannose release after 16 hrs by HPLC
[7] = substrate: OC[C@H]1O[C@H](O[C@H]2[C@@H](O)[C@H](O)[C@@H](CO)O[C@@H]2O)[C@@H](O)[C@@H](O)[C@@H]1O; assay: (§4) Activity of Bacteroides thetaiotaomicron GH92 alpha-mannosidase 2199 E537A mutant assessed as as mannose release after 16 hrs by HPLC relative to wild type enzyme
[8] = substrate: O=[N+]([O-])c1ccc(O[C@H]2O[C@H](CO)[C@@H](O)[C@H](O)[C@@H]2O)cc1; assay: as §4
[9] = substrate: OC[C@H]1O[C@H](O[C@H]2[C@@H](O)[C@H](O)[C@@H](CO)O[C@@H]2O)[C@@H](O)[C@@H](O)[C@@H]1O; assay: (§5) Ratio of Kcat to Km for Bacteroides thetaiotaomicron GH92 alpha-mannosidase 2199 E537A mutant assessed as as mannose release after 16 hrs by HPLC relative to wild type enzyme
[10] = substrate: O=[N+]([O-])c1ccc(O[C@H]2O[C@H](CO)[C@@H](O)[C@H](O)[C@@H]2O)cc1; assay: as §5

B1: Alpha-1,2-mannosidase (BT_4092) (Bacteroides thetaiotaomicron), Q8A0C9 (protein)
chain: MKKLVYLIIFFLYSTVMNAQLKDLVQYVNTLQGTDSNFGLSYGNTYPTTGMPYGMHMWSAQTGKNGDGFKYMYAVDKIRAFSQSHQCSPWVSDYAVYSFMPMVGELVVNQDARATKFSHDNEIAKPHYYKVTFDNGITTEMAPTTRGVHLRFSYPTTGDAYLVLDGYTDMSEIKIDPAKRQISGWVNNQRFVNDSKSFRNYFVVQFDKPFEDYGVWENQKDEVFPQKLDGAGKGYGAFIKFKKGSKVQAKAASSYISAEQALITLNKELGKDKNLEVTKARGQKTWNEVLNRIVVEGCTDEQMKTFYSCLFRANLFSRKFYERKENGEPYYYSPYNGKIYDGYMYTDNGFWDTFRSQFPLTNILHPTMQGRYMNALLAAQEQCGWLPSWSSPGETGGMLGNHSISLLADAWAKGIRDFDPEKALKAYAHEAMNKGPWGGANGRGFWKEYFQLGYVPYPESMGSSAQTMEYAYDDFCGYQLAKMVGNKHYQEVFARQMYNYKNVFDKSIGFMRGKGVDGKWQEPFDPLEWGGPFCEGNAWHYTWSVFHDVQGLIDLFGSDEKFTTKIDSVFTIPNIIKPGTYGGVIHEMKEMELANMGQYAHGNQPIQHMPYLYCYAGQPWKTQYWVRQIVERLYNSTEKGYPGDEDQGGMSSWYILSSLGIYAVCPGTDEYVIGSPLFKKATITMENGNKFVIEAPENSKENLYIQSATLNGRLLDKNYIHYDDIAEGGVLKFEMGSQPNKERCTSKYAAPFSLSKE
[1]
  Km: 2000 µM
  kcat: 1.83 s⁻¹
[2]
  kcat/Km: 900 M⁻¹ s⁻¹
[3]
  kcat/Km: 1.12 M⁻¹ s⁻¹

B2: Alpha-1,2-mannosidase, putative (BT_4073) (Bacteroides thetaiotaomicron), Q8A0E8 (protein)
chain: MYKASANILIACSFLWLTACSSAGVVTEDLIPTDYVNPFIGASTSVGAAGVYHGLGKTFPGATTPYGMVQVSPNTITGGDNSSGYSDEHKTIEGFAFTQMSGVGWFGDLGNFLVMPTTGELQKIAGKEDGSIKGYRSSYDKATETAKAGYYSVELTDYKIKVESSATPHCGILQFTFPSNEQSRIQIDLARRVGGTSTSQYVKVLDDYTIQGWMKCTPDGGGWGNGEGNSDYTVYYYAQFSKPLSNYGFWSADIPDEWVRKRDEVVSIPYLTRISQAPVIKDKKELEGKHLGFFTEFPTKEGEQVEMKVGISFVDMEGAANNFKQEIASKNFAQVKQEASDLWNKELSRIRISGGTDDEKTVFYTSLYHTMIDPRIYTDVDGRYIGGDKKVHEQDGTFTKRTIFSGWDVFRSQFPLQAMINPRLVSDALNSLITMADQSRREYYERWELLNSYSGCMIGNPALSVLADAYMKGIRTYDVEKAYQYAVNTSAKFGNDSLGYTPEPLSISYTLEYAYADWCVAQLAKALGKEEDAKRFYEKGQAYRNMFDAEKGWFRPRNADGSWKAWPENALTEEWYGCIESNAYQQGWFVPHDVPGMVELMGGKEEVIANLTNLFDHTPSDMLWNDYYNHANEPVHFVPFLFNQLDVPWYTQKWTRYICKNAYANKVEGIVGNEDVGQMSAWYILAASGIHPSCPGNTRMEITSPVFDKVEFNLDSKYHQGKVFTIIAHNNNTNNLYIQKALLNGKEYNKCYLDFAEIAAGGTLELFMGDKPNTEWGVLSNI
[4]
  Km: 1800 µM
  kcat: 0.0045 s⁻¹
[5]
  Km: 270 µM
[6]
  kcat/Km: 2.33 M⁻¹ s⁻¹

B3: Alpha-1,2-mannosidase (BT_2199) (Bacteroides thetaiotaomicron), Q8A5N9 E537A (protein)
chain: MVTRLFFLSICFPFLLTSCQQSKKTVEFVDYVNPLMGTESTFAFSHGNTYPAVAVPWGMNFWSPQTGENGSGWMYTYTDSLMRGFRQTHQPSPWINDYGTFSIMPLAGELKMSHKERLVPFSHQQEKATPYNYSVTFNNGLQTSLSATSRGAVFEVSFPEKEDQYVVVDAYNGGSSITIEPEKRLVKGATRYNNGGVPDNFANYFMMEFSHPVIEYGTYNGDTLLHHQTDVAADYTCAYLKFDVPAGEKLTIRTASSFISPEQAAINFNREVADADVQLISGKAREQWNNYLGRVEAEGGTDEQLRTFYSCLYRTLLFPREFYEFDSQGNPVYYSPYDGNVHDGYMYTDNGFWDTFRAVHPLFTLLYPEVSERVTQSIINAYNESGFMPEWASPGHRGCMIGNNSVSLLVDAWMKGIQTVDAEKALEAMIHQTQARHAEIASVGRDGFEYYDKLGYVPYPEVPEATAKTLEYAYADWCIARFAESLGKQDIADQYYQKAPNYRNLYYPEHGFMWTKDAKGNWRDRFDATEWGGPFTAGSSWHWTWSVFHDPEGLSELMGGHEPMIARLDSMFVAPNTYNYGTYGFVIHEIAEMVALNMGQYAHGNQPVQHAIYLYDYIGQPWKTQYHLRNVMDKLYNSGSKGYCGDEDNGQTSAWYVFSAMGFYPVCPGMPEYAIGSPLFKKVTLHLPEGKNFVVSAADNAADRPYIRKALLNGQEFTRNYLTHDELKQGGELNLSMDSVPNQQRGTQPADFPYSYSK
[7]
  Km: 874 µM
  kcat: 0.00045 s⁻¹
[8]
  Km: Not Active
  kcat: Not Active
[9]
  kcat/Km: 0.517 M⁻¹ s⁻¹
[10]
  kcat/Km: 0.383 M⁻¹ s⁻¹
